ChEMBL document CHEMBL4311947, “Discovery of Novel Naphthylphenylketone and Naphthylphenylamine Derivatives as Cell Division Cycle 25B (CDC25B) Phosphatase Inhibitors: Design, Synthesis, Inhibition Mechanism, and in Vitro Efficacy against Melanoma Cell Lines” (J Med Chem, 2019)
Activity calls are given as the source filed them.

Legend:
[1] = molecular target: T1, M-phase inducer phosphatase 2 (Homo sapiens) (UniProt P30305); experiment: Inhibition of N-terminal His6-tagged human CDC25B (377 to 550 residues) expressed in Escherichia coli BL21(DE3) cells assessed as reduction in Vmax using OMFP as substrate by double reciprocal Lineweaver-Burk plot analysis
T1 sequence (whole entry): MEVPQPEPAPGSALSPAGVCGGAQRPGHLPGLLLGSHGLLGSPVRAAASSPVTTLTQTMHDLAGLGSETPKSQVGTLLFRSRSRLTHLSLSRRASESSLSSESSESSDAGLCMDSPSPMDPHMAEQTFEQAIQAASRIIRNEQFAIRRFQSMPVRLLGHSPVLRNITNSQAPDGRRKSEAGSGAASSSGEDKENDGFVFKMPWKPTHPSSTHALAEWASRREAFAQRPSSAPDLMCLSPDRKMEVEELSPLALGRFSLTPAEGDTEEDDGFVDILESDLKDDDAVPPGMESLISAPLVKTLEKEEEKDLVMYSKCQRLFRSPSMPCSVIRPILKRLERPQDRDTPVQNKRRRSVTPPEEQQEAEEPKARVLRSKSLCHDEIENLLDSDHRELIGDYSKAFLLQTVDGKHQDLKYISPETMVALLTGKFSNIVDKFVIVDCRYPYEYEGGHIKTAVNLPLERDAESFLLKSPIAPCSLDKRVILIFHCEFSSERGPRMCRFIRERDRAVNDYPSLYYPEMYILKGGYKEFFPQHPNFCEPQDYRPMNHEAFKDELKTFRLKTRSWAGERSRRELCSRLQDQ
Method in brief: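 Recombinant CDC25 form (15–25 nM) in 20 mM Tris-HCl pH 7.8, 0.5 mM TCEP, 1% (v/v) DMSO, with or without inhibitor. Reaction started with 0.5–25 µM OMFP; O-methylfluorescein formation followed continuously at 30°C (ex 485/em 530 nm). Initial rates (AU/min) analysed in Lineweaver-Burk plots for Vmax, KM and mechanism; Ki averaged from at least three independent experiments, only roughly estimated for mixed inhibition.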

A-375 [2] = experiment: Induction of cell cycle arrest in human A375 cells assessed as increase in accumulation at subG1 phase at 10 uM after 16 hrs by propidium iodide staining based flow cytometric method; assay type: functional
Method in brief: (§1)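 Seeded at 3×10^5 cells/well for 24 h at 37°C, then exposed to 10 µM inhibitor or 0.5% (v/v) DMSO for 8 or 16 h. Trypsin-harvested, fixed in cold 70% ethanol at -20°C for 1 h, stained 30 min at 4°C with 50 µg/mL PI in non-lysis solution. Phase distribution (sub-G1, G0/G1, S, G2/M) read by FACScan; triplicate experiments, mean ± SE.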

A-375 [3] = experiment: Induction of cell cycle arrest in human A375 cells assessed as decrease in accumulation at G0/G1 phase at 10 uM after 16 hrs by propidium iodide staining based flow cytometric method; assay type: functional; method in brief: as §1
A-375 [4] = experiment: Induction of cell cycle arrest in human A375 cells assessed as increase in accumulation at G2/M phase at 10 uM after 16 hrs by propidium iodide staining based flow cytometric method; assay type: functional; method in brief: as §1
A2058 [5] = experiment: Induction of cell cycle arrest in human A2058 cells assessed as increase in accumulation at subG1 phase at 10 uM after 16 hrs by propidium iodide staining based flow cytometric method; assay type: functional; method in brief: as §1
A2058 [6] = experiment: Induction of cell cycle arrest in human A2058 cells assessed as increase in accumulation at G2/M phase at 10 uM after 16 hrs by propidium iodide staining based flow cytometric method; assay type: functional; method in brief: as §1
A2058 [7] = experiment: Induction of cell cycle arrest in human A2058 cells assessed as decrease in accumulation at G0/G1 phase at 10 uM after 16 hrs by propidium iodide staining based flow cytometric method; assay type: functional; method in brief: as §1
A-375 [8] = experiment: Induction of cell cycle arrest in human A375 cells assessed as increase in accumulation at G2/M phase at 10 uM after 8 hrs by propidium iodide staining based flow cytometric method; assay type: functional; method in brief: as §1
A-375 [9] = experiment: Induction of cell cycle arrest in human A375 cells assessed as decrease in accumulation at G0/G1 phase at 10 uM after 8 hrs by propidium iodide staining based flow cytometric method; assay type: functional; method in brief: as §1
A2058 [10] = experiment: Induction of cell cycle arrest in human A2058 cells assessed as increase in accumulation at G2/M phase at 10 uM after 8 hrs by propidium iodide staining based flow cytometric method; assay type: functional; method in brief: as §1
A2058 [11] = experiment: Induction of cell cycle arrest in human A2058 cells assessed as decrease in accumulation at G0/G1 phase at 10 uM after 8 hrs by propidium iodide staining based flow cytometric method; assay type: functional; method in brief: as §1
A-375 [12] = experiment: Inhibition of colony formation in human A375 cells at 0.625 to 10 uM after 10 days by crystal violet staining based assay; assay type: functional, cell-based
Method in brief: (§2)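 Seeded in duplicate at 4×10^2 cells/well; after 2–3 days treated with 0.5% (v/v) DMSO or 0.625–10 µM inhibitor for 10 days at 37°C. Stained 1 h with 1% crystal violet in 50% ethanol; colonies of ≥50 cells counted, expressed as percentage, mean ± SE of at least three experiments.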

hTERT-BJ = experiment: Cytotoxicity against human BJ-5ta cells at 10 uM measured up to 72 hrs by MTT assay; assay type: cell-based
Method in brief: (§3)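 Cells seeded at 4×10^4/well, treated 24 h after plating with inhibitor or 0.5% (v/v) DMSO vehicle for 24, 48 or 72 h. MTT added, 3 h at 37°C under 5% CO2, formazan solubilised, absorbance at 570 nm. Viability in arbitrary units, mean ± SE of at least three independent experiments versus control. Cells grown in DMEM/10% FBS at 37°C, 5% CO2; BJ-5ta cultured in 4:1 DMEM/Medium 199 with hygromycin B.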

A2058 [13] = experiment: Inhibition of colony formation in human A2058 cells at 0.625 to 10 uM after 10 days by crystal violet staining based assay; assay type: functional, cell-based; method in brief: as §2
A2058 [14] = experiment: Cytotoxicity against human A2058 cells at 2.5 uM after 72 hrs by MTT assay; assay type: functional, cell-based; method in brief: as §3
A2058 [15] = experiment: Cytotoxicity against human A2058 cells at 5 uM after 48 hrs by MTT assay; assay type: functional, cell-based; method in brief: as §3
A2058 [16] = experiment: Cytotoxicity against human A2058 cells at 50 uM after 48 hrs by MTT assay; assay type: functional, cell-based; method in brief: as §3
A2058 [17] = experiment: Cytotoxicity against human A2058 cells at 50 uM after 24 hrs by MTT assay; assay type: functional, cell-based; method in brief: as §3
[18] = molecular target: T1, M-phase inducer phosphatase 2 (Homo sapiens); experiment: Inhibition of N-terminal His6-tagged human CDC25B (377 to 550 residues) expressed in Escherichia coli BL21(DE3) cells at 10 uM by spectrofluorimetric analysis
[19] = molecular target: T1, M-phase inducer phosphatase 2 (Homo sapiens); experiment: Inhibition of CDC25B in human A2058 cells assessed as increase in phosphorylated cdk1 level at 10 uM after 8 hrs by Western blot analysis; assay type: cell-based
Method in brief: (§4)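 After 24 h at 3×10^5 cells, 8 h treatment with 10 µM inhibitor or 0.5% DMSO. Lysis in ice-cold modified RIPA with Na3VO4, NaF and protease inhibitors; Bradford-normalised equal protein on 12% SDS-PAGE. Rabbit polyclonal anti-p-Cdk1 overnight at 4°C, HRP secondary, ECL detection; β-actin loading control.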

[20] = molecular target: T1, M-phase inducer phosphatase 2 (Homo sapiens); experiment: Inhibition of CDC25B in human A375 cells assessed as increase in phosphorylated cdk1 level at 10 uM after 8 hrs by Western blot analysis; assay type: cell-based; method in brief: as §4

CCOC(=O)c1cccc(Nc2cc(OC)cc3ccccc23)c1
Non-Toxic: Activity (hTERT-BJ)
inactive: Activity (A-375 [4]) | Activity (A2058 [5]) | inhibition [18]
active: inhibition [1] | Activity (A-375 [2]) | Activity (A-375 [3]) | Activity (A2058 [6]) | Activity (A2058 [7]) | Activity (A-375 [8]) | Activity (A-375 [9]) | Activity (A2058 [10]) | Activity (A2058 [11]) | inhibition (A-375 [12]) | inhibition (A2058 [13]) | Activity (A2058 [14]) | Activity (A2058 [15]) | Activity (A2058 [16]) | Activity (A2058 [17]) | inhibition [19] | inhibition [20]
